Holding throughout (assay type): functional
The test system of one experiment is Vero. Kind of experiment: Antiviral activity was determined in plaque reduction assay in vero cells against HSV-1 F strain. The conditions noted are these: Chlorocebus sabaeus, read-out: ID50 (the source's name). Put shortly: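 Vero cells were infected with HSV-1 (F strain) and then treated with the nucleoside analogue. ID50 is the dose giving a 50% reduction in plaque number relative to untreated controls.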
(In general: Plaque reduction counts the foci of infection that form in a cell layer.)

In experiment [1] the test system is Mus musculus. Kind of experiment: Effect of oral treatment on HSV-2 encephalitis infection in mice and survivors/total was reported at a dose 10 mg/kg; 4/20. The procedure, abridged:
(§1)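 Female Swiss-Webster mice, about 20 g, were infected intraperitoneally with 5 × 10⁴ PFU HSV-2 (strain G), roughly ten LD50. Drug was given orally once daily for 4 days, beginning 24 h after infection, with a placebo group included. Read-outs were survivors/total and mean survival time in days.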

Experiment [2] has as its system Mus musculus. Kind of experiment: Effect of oral treatment on HSV-2 encephalitis infection in mice and survivors/total was reported at a dose 20 mg/kg; 5/20. The procedure, abridged:
as §1

Experiment [3] deals with Mus musculus. Kind of experiment: Effect of oral treatment on HSV-2 encephalitis infection in mice and mean survival time was reported at a dose 40 mg/kg. Put shortly:
as §1

Experiment [4] concerns Mus musculus. Kind of experiment: Effect of oral treatment on HSV-2 encephalitis infection in mice and mean survival time was reported at a dose 20 mg/kg. The procedure, abridged:
as §1

Experiment [5] deals with Mus musculus. Kind of experiment: Effect of oral treatment on HSV-2 encephalitis infection in mice and mean survival time was reported at a dose 10 mg/kg. Put shortly:
as §1

Experiment [6] concerns Mus musculus. Kind of experiment: Effect of oral treatment on HSV-2 encephalitis infection in mice and survivors/total was reported at a dose 40 mg/kg; 7/20. The procedure, abridged:
as §1

In experiment [7] the test system is Mus musculus. Kind of experiment: Effect of oral treatment on HSV-2 encephalitis infection in mice and mean survival time was reported at a dose 5 mg/kg. The procedure, abridged: as §1
Experiment [8] deals with Mus musculus. Kind of experiment: Effect of oral treatment on HSV-2 encephalitis infection in mice and survivors/total was reported at a dose 5 mg/kg; 8/20. The procedure, abridged:
as §1

The subject of experiment [9] is Mus musculus. Kind of experiment: Effect of oral treatment on HSV-2 encephalitis infection in mice and survivors/total was reported at a dose 20 mg/kg; 8/20. The procedure, abridged:
as §1

The subject of experiment [10] is Mus musculus. Kind of experiment: Effect of oral treatment on HSV-2 encephalitis infection in mice and survivors/total was reported at a dose 10 mg/kg; 5/20. Put shortly:
as §1

A value given as a limit tells only on which side of the number the result lay.

Take `Nc1ncnc2c1ncn2COC(CO)CO`: the IC50 in the experiment on Vero was > 100 µM.
As to `Nc1nc(S)c2ncn(COC(CO)CO)c2n1`, the IC50 in the experiment with Vero came to 9 µM.
With `Nc1nc(N)c2ncn(COC(CO)CO)c2n1`, the Survival with Mus musculus [1] is 4; with Mus musculus [2], 5; with Mus musculus [6], 7. For the same compound, the Survival time in the experiment on Mus musculus [3] amounted to 11.5 days; in the experiment on Mus musculus [4], 10.9 days; in the experiment with Mus musculus [5], 10.8 days. Besides, the IC50 in the experiment with Vero turned out to be 3.3 µM.
For `Nc1nc(=O)n(COC(CO)CO)cc1F`, the IC50 with Vero is > 100 µM.
As for `Nc1ncc2ncn(COC(CO)CO)c2n1`, the IC50 with Vero was 16 µM.
Same read-out and setting: next, `O=c1[nH]c(=O)n(COC(CO)CO)cc1F`: > 100 µM; `Cc1cn(COC(CO)CO)c(=O)[nH]c1=O`: > 100 µM; `Nc1ccn(COC(CO)CO)c(=O)n1`: > 100 µM.
With `O=c1[nH]c(=O)n(COC(CO)CO)cc1Br`, the IC50 in the experiment on Vero is > 100 µM.
The same measure, in the same setting: in the case of `O=c1ccn(COC(CO)CO)c(=O)[nH]1` it was > 100 µM.
The same measure, in the same setting: next, `Nc1nc(=O)ccn1COC(CO)CO`: > 100 µM.
On the same count and under the same terms, in the case of `Nc1nc2c(ncn2COCCO)c(=O)[nH]1` [ACYCLOVIR] it was 0.5 µM.
`Nc1nc2c(ncn2COC(CO)CO)c(=O)[nH]1` [GANCICLOVIR]: the Survival time was 13.8 days in the experiment with Mus musculus [4], 9.9 days in the experiment on Mus musculus [7] and 10.9 days in the experiment with Mus musculus [5]. Moreover, the figures for the Survival in the experiment with Mus musculus [8], in the experiment on Mus musculus [9] and in the experiment on Mus musculus [10] were 8, 8 and 5, respectively. In addition, the IC50 with Vero came to 0.2 µM.

These data come from ChEMBL document CHEMBL1122960, “Acyclic analogues of 2'-deoxynucleosides related to 9-[(1,3-dihydroxy-2-propoxy)methyl]guanine as potential antiviral agents” (1985).
